Screening results: PubChem, several laboratories
A selection: hits, their analogues and other compounds. The true share with any hit is near 2.4%.
SR-BI uptake up: enhances SR-BI lipid uptake from DiI-HDL; CHO ldlA[mSR-BI] cells, DiI-HDL uptake fluorescence, 3 h; 100 = double the neutral-control signal; activation, % at 12.5 µM; hit rate 0.096% among 320,000;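 active means mean replicate activation of at least 60% and every replicate at or above 60%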
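System: CHO ldlA[mSR-BI] cells / Medium: HEPES-buffered (25 mM, pH 7.4) F12 plus 0.5% BSA / Probe or stimulus: labelled HDL, 10 µg/mL / Doses: single compound concentration, delivered by pin transfer / Schedule: 3 h, 37 °C / Measured by: DiI fluorescence, bottom read / Measure: cell-associated DiI fluorescence as measure of HDL uptake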
Calb FLC: C. albicans growth modulation with fluconazole; C. albicans CaCi-2 + fluconazole, Alamar Blue growth, 48 h; growth inhibition, % (concentration not given with the values); hit rate 0.57% among 300,000;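 active means growth inhibition above about 58% in most replicates, limit read from the data, passing the limit was not always enough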;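 further: all wells also contain fluconazole at 8 µg/ml as a sub-toxic cotreatment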
Insulin prom up: MIN6 insulin promoter up-regulation | hit rate 0.3% among 190,000 | AID 1625 | MIN6 insulin promoter-GFP reporter, high-content imaging; hits give high values | z-score at 5 µM;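 active means z-score above 3 at 5 µM with at least 500 cells counted in the well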
m5-HT2A agonist: activates the mouse 5-HT2A serotonin receptor | CHO-K1 mHTR2A beta-arrestin complementation, luminescence; percent of 30 µM serotonin response | activation, % at 7.6 µM | hit rate 0.66% among 360,000 | AID 624169;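 active means activation above a run cutoff, the mean activation of all tested compounds plus 3 SD, cut at about 14% in these data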
beta cell repl: induces beta-cell replication in MIN6 cells; MIN6 cells proliferation, ATPlite luminescence, 48 h; cells starved in 0.2% serum; 100% = growth in 10% serum; proliferation, % at 10 µM; hit rate 0.29% among 330,000; AID 2380;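 active means compounds whose signal lies at least 3.5 SD above the mean of all wells on their plate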
SR-BI HDL uptake: mouse SR-BI HDL lipid transfer inhibition | ldlA[mSR-BI] CHO cells, DiI-HDL uptake fluorescence, 3 h | inhibition, % at 12.5 µM | hit rate 0.96% among 320,000;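 active means mean replicate inhibition of at least 70% and a set share of replicates each scoring 70 or more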
Target sequence (Q61009 whole entry, looked up): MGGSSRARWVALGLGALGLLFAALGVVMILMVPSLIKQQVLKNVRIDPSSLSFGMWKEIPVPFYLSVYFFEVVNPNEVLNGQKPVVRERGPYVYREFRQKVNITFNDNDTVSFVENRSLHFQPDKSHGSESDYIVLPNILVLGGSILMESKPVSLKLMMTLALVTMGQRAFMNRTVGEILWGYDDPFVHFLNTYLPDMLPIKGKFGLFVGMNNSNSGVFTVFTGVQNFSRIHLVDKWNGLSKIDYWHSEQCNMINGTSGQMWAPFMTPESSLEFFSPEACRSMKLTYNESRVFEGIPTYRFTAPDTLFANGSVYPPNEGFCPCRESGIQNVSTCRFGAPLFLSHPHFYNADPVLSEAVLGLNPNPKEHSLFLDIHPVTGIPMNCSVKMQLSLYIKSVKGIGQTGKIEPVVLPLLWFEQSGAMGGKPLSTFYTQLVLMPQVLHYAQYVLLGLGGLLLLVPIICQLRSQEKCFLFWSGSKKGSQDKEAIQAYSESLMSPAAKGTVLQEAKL
Hits are given with their value; - = inactive; ? = inconclusive; . = not tested or not shown.

SMILES	SR-BI uptake up	Calb FLC	Insulin prom up	m5-HT2A agonist	beta cell repl	SR-BI HDL uptake
COc1ccc(/C=N/NC(=O)c2ccncc2)cc1OC	-	-	.	-	-	-
Cc1cc(C(=O)COC(=O)c2cccc(O)c2)c(C)n1C1CC1	-	.	.	-	-	-
Cc1ccc(-c2cnn(-c3cccc(C(F)(F)F)c3)c2N)cc1	-	-	-	-	-	-
COc1ccc(NC(=O)[C@@H]2O[C@H](CO)[C@H](O)[C@H](O)[C@H]2O)cc1F	.	.	.	-	.	.
O=C(CCNC(=O)c1ccco1)Nc1ccc(Cl)cc1F	.	-	.	-	-	.
CCOc1ccccc1CNC(=O)c1nn(C)c2c1CS(=O)(=O)c1ccccc1-2	-	-	.	-	-	88.2
COc1ccc([N+](=O)[O-])cc1NC(=O)Cc1ccc(C)cc1	.	-	-	-	-	.
Cc1ccc(S(=O)(=O)N2CCN(C(=O)COC(=O)/C=C/c3ccccc3[N+](=O)[O-])CC2)c(C)c1	-	-	.	-	-	-
COC1=CCC2([N+](=O)[O-])CN(CCO)CC1([N+](=O)[O-])C2 (configuration not stated)	-	-	3	-	-	-
O=C(NN=Cc1ccc(O)cc1O)c1ccccc1NS(=O)(=O)c1cccs1	-	.	.	-	-	96.5
O=C1/C(=N\S(=O)(=O)c2cccs2)C([n+]2ccc(CCCc3ccccc3)cc2)=C([O-])c2ccccc21	.	-	-	-	-	.
Cc1cc(C)c(NS(=O)(=O)c2cccc3cccnc23)c(C)c1	-	73.3	-	-	-	-
COc1cc(O)cc2c1[C@@H]1Oc3c(ccc(O)c3CC=C(C)C)[C@@H]1CO2	-	-	.	-	-	85
O=C(NN=Cc1ccccc1OC(F)F)c1ccc(NS(=O)(=O)c2cccs2)cc1	-	.	.	-	-	82.4
CCOc1ccccc1NC(=O)c1cc(Cl)ccc1NC(=O)c1ccco1	-	-	-	-	-	81
CCOC(=O)N1CCN(C2CCCN(C(=O)c3cccc(Cl)c3)C2)CC1 (configuration not stated)	-	-	.	-	-	-
COc1cccc(/C=N/NC(=O)c2cc3c(OC)cccc3[nH]2)c1O	-	-	-	-	-	103
COc1cc(C(=O)Nc2ccc3c(c2)OCCO3)ccc1OC(F)F	-	-	-	-	-	79
CCOC(=O)C1CCN(C(=O)c2ccccc2)c2scc(-c3ccccc3)c2C1=O (configuration not stated)	.	.	.	-	.	.
CN(C)C(CNC(=O)c1cccc(C(F)(F)F)c1)c1ccco1 (configuration not stated)	-	-	.	-	-	-
CCC(CO)Oc1cc(NC(=O)c2ccccc2[N+](=O)[O-])c2ncn(C(C)C)c2c1 (configuration not stated)	-	.	.	-	-	-
O=C(Nc1cccc2cccnc12)c1csc([C@@H]2O[C@H](CO)[C@H](O)[C@H](O)[C@H]2O)n1	.	.	.	-	.	.
O=S1(=O)CCN(C2CC2)CC1	.	.	.	-	.	.
O=C(N/N=C/c1sc2ccccc2c1O)c1cccc2ccccc12	-	87.7	-	-	.	106.5
Cc1ccccc1CN1CCN(C(=O)[C@H]2O[C@@H](n3cnc4c(N)ncnc43)[C@H](O)[C@@H]2O)CC1	.	.	.	-	.	.
SMILES	SR-BI uptake up	Calb FLC	Insulin prom up	m5-HT2A agonist	beta cell repl	SR-BI HDL uptake
FC(F)Oc1ccc(NC(=S)NNc2ccnc3cc(Cl)ccc23)cc1	-	-	-	-	-	95.2
COC(=O)C1=C(C)NC(=O)NC1c1ccc(N2CCC(c3ccccc3)=N2)cc1 (configuration not stated)	-	-	-	-	-	78
O=C(OCC(=O)N1CCc2ccccc2C1)c1c(F)cccc1Cl	-	.	.	-	-	-
Nc1nonc1-n1nnc(C(=O)N/N=C/c2ccccc2F)c1-c1cccs1	-	-	.	-	-	74.4
CSCCC(C(=O)NCc1ccccc1)n1c(-c2ccc3c(c2)CCO3)nc2ccccc21 (configuration not stated)	.	.	.	-	.	.
Cc1c(Cl)cccc1NC(=O)CSc1nnc(C)n1CC1CCCO1 (configuration not stated)	-	-	.	-	-	-
Cc1ccc(N2C(=S)NC3c4cc(Cl)ccc4OC2(C)C3C(=O)N(C)C)cc1 (configuration not stated)	-	-	.	-	10	-
CN1C(=O)CC(C(=O)Nc2ccccc2F)SC1=Nc1ccc2c(c1)OCO2 (configuration not stated)	-	-	-	-	-	73.2
COCc1cccc(-c2csc(C(C)(O)c3cccc(F)c3)n2)c1 (configuration not stated)	.	.	.	-	.	.
COc1cc(/C=N/NC(=O)c2cccnc2)ccc1OCC(=O)Nc1c(C)cc(C)cc1C	-	-	-	-	-	71.0
COc1ccc(-c2csc(NC(=O)CCNC(=O)c3ccco3)n2)cc1	.	.	.	-	.	.
O=C(Cc1ccc2c(c1)OCCO2)Nc1cc(C(F)(F)F)ccc1N1CCOCC1	-	.	.	-	-	-
Cc1ccc(C(=O)Nc2ccc(N3CCCC3)cc2)c(C)c1	-	-	-	-	-	84
CC(C)(C)N(NC(=O)OCc1ccccc1)C(=O)c1ccccc1	-	-	-	-	-	-
CCN(CC)c1ccc(C=NNc2ccc([N+](=O)[O-])cn2)cc1	-	.	.	-	.	84
COc1ccc(OC)c2[nH]c(C(=O)N/N=C/c3ccccc3O)cc12	-	90	.	-	-	124
O=C(Nc1ccccc1)Nc1cc(OCC(F)(F)F)cc(OCC(F)(F)F)c1	-	-	-	-	.	92.4
O=C(CCc1ccccc1)NNC(=S)NC(=O)c1ccc(Cl)cc1	.	80	-	.	-	.
CC(Sc1nnc(C2CC2)n1-c1ccccc1)C(=O)N1CCCC1 (configuration not stated)	?	.	.	-	-	-
COc1ccc(CN2C(=O)C(CC(=O)NC3CCCCC3)CC(C(=O)N(C(C)C)C(C)C)=C2C)cc1 (configuration not stated)	.	.	.	-	.	.
COc1cc(/C=C/C(=O)Nc2cccc(S(=O)(=O)N3CCOCC3)c2)ccc1OCC#N	-	.	.	-	-	78
COc1ccccc1N/C(=N/S(=O)(=O)c1ccc(C)cc1)c1ccccc1	-	-	-	-	-	-
O=C(Nc1cccc(Cl)c1)c1ccc(NCCCN2CCOCC2)c([N+](=O)[O-])c1	-	-	-	-	-	71
COc1ccc(-c2csc(C(C)(NC(C)=O)c3ccccc3)n2)cn1 (configuration not stated)	.	.	.	-	.	.
COc1ccc(C(=O)Nc2cc(OC)c(NC(=O)c3ccco3)cc2OC)cc1	-	-	-	-	-	-
CCC(=O)Nc1ccc(-c2ccc(NC(=O)CC)c(OC)c2)cc1OC	-	-	-	-	-	82.9
NNC(=O)c1cc(-c2cccs2)nc2ccccc12	.	104	-	-	-	.
